ChEMBL document CHEMBL2163244, “Structure-guided design, synthesis and biological evaluation of novel DNA ligase inhibitors with in vitro and in vivo anti-staphylococcal activity” (Bioorg Med Chem Lett, 2012)
In brackets after ≈: the same amount, converted by molar mass. Activity calls are given as the source filed them. The rule behind the calls is not given here.

What was measured:
DNA ligase = DNA ligase (Staphylococcus aureus, UniProt Q9AIU7); experiment: Inhibition of Staphylococcus aureus NAD-dependent DNA ligase
Escherichia coli [1] = experiment: Antibacterial activity against tolC/rfaC-deficient Escherichia coli harboring ligA251 mutant; type: functional
Method in brief: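 MIC read-out. The E. coli strain carries only the ligA251 allele (L15F exchange), which gives more than 20-fold reduced ligation activity and sensitizes it to LigA inhibitors.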

[2] = Inhibition of Streptococcus pneumoniae NAD-dependent DNA ligase assessed as equilibrium dissociation constant
Escherichia coli [3] = experiment: Antibacterial activity against tolC/rfaC-deficient Escherichia coli harboring ligA251 mutant and pECLigA; type: functional
Method in brief: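 MIC read-out. The strain is the isogenic ligA251 E. coli strain, over-producing wild-type LigA from plasmid pECLigA, which gives high ligation activity.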

[4] = Inhibition of Escherichia coli NAD-dependent DNA ligase
Escherichia coli [5] = experiment: Antibacterial activity against tolC/rfaC-deficient Escherichia coli; type: functional
Rattus norvegicus [6] = experiment: fAUC (0 to 24 hrs) in rat at 1 mg/kg, po; type: ADME, organism-based; set-up: dose 1 mg/kg, route oral; settings: in vivo
[7] = Selectivity ratio of IC50 for Streptococcus pneumoniae NAD-dependent DNA ligase to IC50 for Staphylococcus aureus NAD-dependent DNA ligase
Saccharomyces cerevisiae = experiment: Antifungal activity against Saccharomyces cerevisiae A136 expressing ATP-dependent DNA ligase by CLSI dilution method; type: functional
Enterococcus faecium = experiment: Antibacterial activity against Enterococcus faecium A949 by CLSI dilution method; type: functional
[8] = Cmax in rat at 1 mg/kg, po; type: ADME, organism-based; set-up: dose 1 mg/kg, route oral; settings: in vivo
Pseudomonas aeruginosa = experiment: Antibacterial activity against Pseudomonas aeruginosa ATCC 27853 by CLSI dilution method; type: functional
Staphylococcus aureus [9] = experiment: Antibacterial activity against Staphylococcus aureus A798 by CLSI dilution method; type: functional
[10] = target: DNA ligase 1 (Homo sapiens) (UniProt P18858); experiment: Inhibition of human DNA Ligase 1
Haemophilus influenzae = experiment: Antibacterial activity against wild type Haemophilus influenzae A921 by CLSI dilution method; type: functional
Klebsiella pneumoniae = experiment: Antibacterial activity against Klebsiella pneumoniae T6474 by CLSI dilution method; type: functional
[11] = Total plasma clearance in rat at 0.1 mg/kg, iv and 1 mg/kg, po; type: ADME, organism-based
Method in brief: (§1)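 Rat intravenous PK: 0.1 mg/kg dose in 5% DMSO/28.5% HPBCD in water. Total plasma clearance is in mL/min/kg. Volume of distribution at steady state is in L/kg.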

Streptococcus pneumoniae [12] = experiment: Antibacterial activity against wild type Streptococcus pneumoniae A-216 by CLSI dilution method; type: functional
[13] = AUC (0 to infinity) in rat at 0.1 mg/kg, iv; type: ADME, organism-based; set-up: time infinity, dose 0.1 mg/kg, route intravenous; settings: plasma; method in brief: as §1
Moraxella catarrhalis = experiment: Antibacterial activity against Moraxella catarrhalis A894 by CLSI dilution method; type: functional
Clostridioides difficile = experiment: Antibacterial activity against Clostridium difficile ATCC A1148 by CLSI dilution method; type: functional
Escherichia coli [14] = experiment: Antibacterial activity against Escherichia coli ATCC 25922 by CLSI dilution method; type: functional
[15] = Cmax in mouse at 10 mg/kg, sc; type: ADME, organism-based; set-up: dose 10 mg/kg, route subcutaneous; settings: in vivo
[16] = Volume of distribution at steady state in rat at 0.1 mg/kg, iv and 1 mg/kg, po; type: ADME, organism-based; settings: in vivo, read-out: Vdss; method in brief: as §1
[17] = Terminal half life in mouse at 10 mg/kg, sc; type: ADME, organism-based; set-up: dose 10 mg/kg, route subcutaneous; settings: in vivo, read-out: beta t1/2 (converted)
[18] = Fraction unbound in rat plasma at 0.1 mg/kg, iv and 1 mg/kg, po; type: ADME, organism-based
Cytochrome P450 3A4 = Cytochrome P450 3A4 (Homo sapiens, UniProt P08684); experiment: Inhibition of human CYP3A4; type: ADME
Acinetobacter baumannii = experiment: Antibacterial activity against Acinetobacter baumannii T6474 by CLSI dilution method; type: functional
Staphylococcus aureus [19] = experiment: Antibacterial activity against Staphylococcus aureus ATCC 25923 by CLSI dilution method in presence of 50% human serum; type: functional
Method in brief: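 MIC determined in the presence of 50% human serum.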

[20] = Intrinsic clearance in rat hepatocytes measured per 10^6 cells; type: ADME, cell-based, Hepatocyte; settings: read-out: CLH
[21] = Terminal half life in rat at 0.1 mg/kg, iv and 1 mg/kg, po; type: ADME, organism-based; settings: in vivo, read-out: beta t1/2 (converted)
Cytochrome P450 2C9 = Cytochrome P450 2C9 (Homo sapiens, UniProt P11712); experiment: Inhibition of human CYP2C9; type: ADME
[22] = AUC (0 to 24 hrs) in rat at 1 mg/kg, po; type: ADME, organism-based; set-up: time < 24 hr, dose 1 mg/kg, route oral; settings: plasma
[23] = Fraction unbound in mouse plasma at 10 mg/kg, sc; type: ADME, organism-based; set-up: dose 10 mg/kg, route subcutaneous
Streptococcus pneumoniae [24] = experiment: Antibacterial activity against Streptococcus pneumoniae ATCC 49619 by CLSI dilution method; type: functional
Rattus norvegicus [25] = experiment: fAUC (0 to infinity) in rat at 0.1 mg/kg, iv; type: ADME, organism-based; set-up: dose 0.1 mg/kg, route intravenous; settings: in vivo; method in brief: as §1
Staphylococcus aureus [26] = experiment: Antibacterial activity against Staphylococcus aureus ATCC 25923 by CLSI dilution method; type: functional
[27] = AUC (0 to 24 hrs) in mouse at 10 mg/kg, sc; type: ADME, organism-based; set-up: time < 24 hr, dose 10 mg/kg, route subcutaneous; settings: plasma
[28] = Oral bioavailability in rat at 1 mg/kg; type: ADME, organism-based; settings: in vivo
[29] = target: T1, Dihydrofolate reductase (Homo sapiens) (UniProt P00374); experiment: Inhibition of human DHFR
T1 sequence (whole entry): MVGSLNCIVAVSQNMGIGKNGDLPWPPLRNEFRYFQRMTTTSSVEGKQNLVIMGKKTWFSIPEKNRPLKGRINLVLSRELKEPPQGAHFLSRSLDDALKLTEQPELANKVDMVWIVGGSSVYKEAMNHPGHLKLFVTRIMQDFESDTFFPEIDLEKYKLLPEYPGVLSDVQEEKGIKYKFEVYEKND

Enterococcus faecalis = experiment: Antibacterial activity against Enterococcus faecalis ATCC 29212 by CLSI dilution method; type: functional
Staphylococcus aureus [30] = experiment: Bacteriostatic activity against […]-sensitive Staphylococcus aureus DM 11823 in mouse neutropenic thigh infection model at 100 mg/kg, sc administered 2 hrs post infection measured after 24 hrs; type: functional, organism-based; set-up: dose 100 mg/kg
Method in brief: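 Neutropenic murine thigh infection with a quinolone-sensitive laboratory descendant of S. aureus DSM 11823. Inoculum 2×10^3 cfu given i.m. Compound given once at 100 mg/kg s.c., 2 h post-infection, in 5% DMSO/15% Solutol HS15 in water. Bacterial burden assessed 24 h after infection.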

Cytochrome P450 2D6 = Cytochrome P450 2D6 (Homo sapiens, UniProt P10635); experiment: Inhibition of human CYP2D6; type: ADME
[31] = Intrinsic clearance in rat liver microsomes; type: ADME, Microsome; settings: read-out: CLH
Staphylococcus aureus [32] = experiment: Antibacterial activity against […]-sensitive Staphylococcus aureus DM 11823; type: functional
Staphylococcus aureus [33] = experiment: Antibacterial activity against wild type Staphylococcus aureus ATCC 29213 by CLSI dilution method; type: functional
[34] = target: T1, Dihydrofolate reductase (Homo sapiens); experiment: Inhibition of human DHFR at 25 uM
[35] = target: DNA ligase 1 (Homo sapiens) (UniProt P18858); experiment: Inhibition of human DNA Ligase 1 at 25 uM

Sequence of DNA ligase 1 (Homo sapiens) (P18858 whole entry): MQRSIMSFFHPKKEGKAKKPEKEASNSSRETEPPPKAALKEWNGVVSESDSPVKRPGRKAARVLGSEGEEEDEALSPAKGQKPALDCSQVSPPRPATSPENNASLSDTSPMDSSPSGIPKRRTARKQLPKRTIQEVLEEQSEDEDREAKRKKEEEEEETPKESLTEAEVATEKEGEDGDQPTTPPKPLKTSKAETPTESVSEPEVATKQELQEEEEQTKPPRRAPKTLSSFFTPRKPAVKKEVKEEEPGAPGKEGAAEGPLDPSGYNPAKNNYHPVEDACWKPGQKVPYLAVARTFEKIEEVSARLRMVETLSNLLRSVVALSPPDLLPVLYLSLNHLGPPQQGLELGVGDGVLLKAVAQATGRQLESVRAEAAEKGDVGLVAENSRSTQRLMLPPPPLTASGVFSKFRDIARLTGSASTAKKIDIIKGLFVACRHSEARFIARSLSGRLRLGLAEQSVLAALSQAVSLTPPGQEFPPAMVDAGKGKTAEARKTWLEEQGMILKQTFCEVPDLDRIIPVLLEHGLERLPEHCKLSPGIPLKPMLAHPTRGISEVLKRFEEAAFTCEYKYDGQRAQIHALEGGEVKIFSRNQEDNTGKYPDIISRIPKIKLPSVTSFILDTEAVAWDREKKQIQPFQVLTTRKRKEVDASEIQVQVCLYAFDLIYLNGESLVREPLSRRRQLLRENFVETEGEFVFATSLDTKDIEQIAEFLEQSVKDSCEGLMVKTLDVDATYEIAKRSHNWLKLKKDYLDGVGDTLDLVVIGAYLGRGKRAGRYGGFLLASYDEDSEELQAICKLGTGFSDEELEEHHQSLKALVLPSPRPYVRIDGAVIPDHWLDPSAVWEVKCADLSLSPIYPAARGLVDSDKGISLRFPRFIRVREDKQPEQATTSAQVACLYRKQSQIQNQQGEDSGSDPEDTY
Sequence of DNA ligase (Q9AIU7 whole entry): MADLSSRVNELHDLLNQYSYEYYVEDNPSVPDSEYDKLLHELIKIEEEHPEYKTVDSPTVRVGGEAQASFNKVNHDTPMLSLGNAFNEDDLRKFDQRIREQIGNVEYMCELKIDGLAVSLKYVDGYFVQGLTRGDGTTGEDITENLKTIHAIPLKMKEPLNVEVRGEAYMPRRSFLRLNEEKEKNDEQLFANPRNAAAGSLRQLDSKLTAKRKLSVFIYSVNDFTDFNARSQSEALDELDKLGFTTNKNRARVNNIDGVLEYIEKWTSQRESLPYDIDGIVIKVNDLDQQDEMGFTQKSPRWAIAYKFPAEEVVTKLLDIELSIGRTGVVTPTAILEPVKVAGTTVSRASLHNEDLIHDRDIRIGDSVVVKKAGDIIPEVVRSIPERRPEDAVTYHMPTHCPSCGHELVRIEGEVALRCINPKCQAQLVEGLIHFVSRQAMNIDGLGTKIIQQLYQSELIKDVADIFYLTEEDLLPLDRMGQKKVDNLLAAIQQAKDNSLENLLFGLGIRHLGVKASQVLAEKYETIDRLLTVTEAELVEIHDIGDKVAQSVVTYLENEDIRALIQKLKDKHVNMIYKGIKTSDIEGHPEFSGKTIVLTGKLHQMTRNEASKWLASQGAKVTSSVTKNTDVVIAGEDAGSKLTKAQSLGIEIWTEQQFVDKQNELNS
Sequence of Cytochrome P450 3A4 (P08684 whole entry): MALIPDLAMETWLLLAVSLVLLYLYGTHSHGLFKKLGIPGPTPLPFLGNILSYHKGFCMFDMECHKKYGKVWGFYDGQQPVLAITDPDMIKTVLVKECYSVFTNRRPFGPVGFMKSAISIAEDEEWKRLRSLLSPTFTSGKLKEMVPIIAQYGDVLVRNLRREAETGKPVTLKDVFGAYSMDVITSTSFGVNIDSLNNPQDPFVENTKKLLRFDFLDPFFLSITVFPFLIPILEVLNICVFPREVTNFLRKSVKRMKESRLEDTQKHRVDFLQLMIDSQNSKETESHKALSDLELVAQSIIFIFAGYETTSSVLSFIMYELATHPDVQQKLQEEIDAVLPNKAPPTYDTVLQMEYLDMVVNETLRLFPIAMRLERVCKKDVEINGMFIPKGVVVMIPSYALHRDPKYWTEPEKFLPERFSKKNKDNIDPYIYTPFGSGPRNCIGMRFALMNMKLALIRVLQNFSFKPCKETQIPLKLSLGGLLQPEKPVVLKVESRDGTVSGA
Sequence of Cytochrome P450 2D6 (P10635 whole entry): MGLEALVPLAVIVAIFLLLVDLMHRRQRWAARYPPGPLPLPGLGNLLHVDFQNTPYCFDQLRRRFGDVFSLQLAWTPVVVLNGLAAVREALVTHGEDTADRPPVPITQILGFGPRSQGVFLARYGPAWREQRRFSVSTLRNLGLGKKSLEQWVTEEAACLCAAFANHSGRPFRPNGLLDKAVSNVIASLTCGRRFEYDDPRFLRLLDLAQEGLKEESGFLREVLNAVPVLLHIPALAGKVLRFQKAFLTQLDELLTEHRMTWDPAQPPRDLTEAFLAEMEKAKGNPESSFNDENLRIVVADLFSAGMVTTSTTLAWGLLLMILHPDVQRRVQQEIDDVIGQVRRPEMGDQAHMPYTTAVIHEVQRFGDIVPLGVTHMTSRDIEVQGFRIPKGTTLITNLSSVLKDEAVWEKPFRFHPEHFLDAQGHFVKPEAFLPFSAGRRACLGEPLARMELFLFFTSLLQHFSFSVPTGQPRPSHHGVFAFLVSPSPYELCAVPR
Sequence of Cytochrome P450 2C9 (P11712 whole entry): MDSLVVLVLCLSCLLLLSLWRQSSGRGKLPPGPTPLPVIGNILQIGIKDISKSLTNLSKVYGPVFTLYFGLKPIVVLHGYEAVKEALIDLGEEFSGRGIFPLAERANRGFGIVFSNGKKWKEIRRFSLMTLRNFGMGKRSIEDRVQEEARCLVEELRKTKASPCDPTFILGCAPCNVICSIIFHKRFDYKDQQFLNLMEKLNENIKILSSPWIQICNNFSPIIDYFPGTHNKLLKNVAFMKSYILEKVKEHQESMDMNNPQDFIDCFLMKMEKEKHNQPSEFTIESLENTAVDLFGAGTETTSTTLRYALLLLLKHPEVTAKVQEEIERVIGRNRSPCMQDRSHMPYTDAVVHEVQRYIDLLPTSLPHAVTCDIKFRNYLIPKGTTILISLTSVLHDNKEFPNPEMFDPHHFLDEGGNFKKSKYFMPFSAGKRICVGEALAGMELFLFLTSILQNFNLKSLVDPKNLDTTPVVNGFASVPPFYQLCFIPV

Nc1cc(-c2nc3ccccc3[nH]2)n[nH]c1=O
IC50 (DNA ligase): 2.5 µM
MIC (Escherichia coli [1]): 8 µg/mL (≈ 35.2 µM)
Kd [2]: 20 µM
MIC (Escherichia coli [3]): 16 µg/mL (≈ 70.4 µM)
IC50 [4]: > 25 µM
MIC (Escherichia coli [5]): > 16 µg/mL

NC(=O)c1cc2cc(Br)c(C(F)(F)F)nc2nc1N
fAUC (Rattus norvegicus [6]): 171 ng·h/mL
Ratio IC50 [7]: 2
MIC (Saccharomyces cerevisiae): > 32 µg/mL
MIC (Enterococcus faecium): > 32 µg/mL
Cmax [8]: 410 ng/mL
MIC (Pseudomonas aeruginosa): > 32 µg/mL
MIC (Staphylococcus aureus [9]): 1 µg/mL (≈ 2.98 µM)
inhibition [10]: inactive
MIC (Haemophilus influenzae): 0.125 µg/mL (≈ 0.373 µM)
MIC (Klebsiella pneumoniae): > 32 µg/mL
clearance [11]: 11 mL/min/kg
MIC (Streptococcus pneumoniae [12]): 2 µg/mL (≈ 5.97 µM)
AUC(0-inf) [13]: 150 ng·h/mL
MIC (Moraxella catarrhalis): 8 µg/mL (≈ 23.9 µM)
MIC (Clostridioides difficile): 8 µg/mL (≈ 23.9 µM)
MIC (Escherichia coli [1]): 0.063 µg/mL (≈ 0.188 µM)
MIC (Escherichia coli [14]): > 32 µg/mL
Cmax [15]: 7050 ng/mL
Vd [16]: 0.71 L/kg
half-life [17]: 2.9 h
fraction unbound [18]: 0.14
IC50 (Cytochrome P450 3A4): > 50 µM
MIC (Acinetobacter baumannii): > 32 µg/mL
MIC (Staphylococcus aureus [19]): 2 µg/mL
hepatocyte CLint [20]: 1.8 µL/min/1e6 cells
half-life [21]: 2.3 h
IC50 (Cytochrome P450 2C9): > 50 µM
AUC(0-t) at 24 h [22]: 1220 ng·h/mL
fraction unbound [23]: 0.046
MIC (Streptococcus pneumoniae [24]): 16 µg/mL (≈ 47.7 µM)
fAUC (Rattus norvegicus [25]): 21 ng·h/mL
MIC (Staphylococcus aureus [26]): 1 µg/mL (≈ 2.98 µM)
AUC(0-t) at 24 h [27]: 84500 ng·h/mL
bioavailability [28]: 80%
inhibition [29]: inactive
MIC (Enterococcus faecalis): 8 µg/mL (≈ 23.9 µM)
Activity (Staphylococcus aureus [30]): Active
IC50 (Cytochrome P450 2D6): > 50 µM
IC50 [4]: 0.3 µM
microsomal CLint [31]: 20 µL/min/mg
MIC (Staphylococcus aureus [32]): 0.5 µg/mL (≈ 1.49 µM)
MIC (Escherichia coli [5]): 2 µg/mL (≈ 5.97 µM)
MIC (Staphylococcus aureus [33]): 1 µg/mL (≈ 2.98 µM)

COc1nc2nc(N)nc(N)c2nc1C
inhibition [34]: inactive
IC50 (DNA ligase): 2.5 µM
MIC (Escherichia coli [1]): 2 µg/mL (≈ 9.7 µM)
inhibition [35]: inactive
IC50 [4]: 25 µM
MIC (Escherichia coli [5]): > 16 µg/mL

NC(=O)c1cc2c(N3CCC(O)CC3)c(Br)c(C(F)(F)F)nc2nc1N
inhibition [10]: inactive
MIC (Haemophilus influenzae): > 16 µg/mL
MIC (Streptococcus pneumoniae [12]): 16 µg/mL (≈ 36.8 µM)
MIC (Escherichia coli [1]): 0.25 µg/mL (≈ 0.576 µM)
Kd [2]: 0.039 µM
inhibition [29]: inactive
IC50 [4]: 0.7 µM
MIC (Escherichia coli [5]): 8 µg/mL (≈ 18.4 µM)
MIC (Staphylococcus aureus [33]): > 16 µg/mL

NC(=O)c1cc2cc(Br)c(C3CCCC3)nc2nc1N
inhibition [10]: inactive
MIC (Haemophilus influenzae): > 16 µg/mL
MIC (Streptococcus pneumoniae [12]): > 16 µg/mL
MIC (Escherichia coli [1]): 4 µg/mL (≈ 11.9 µM)
Kd [2]: 0.184 µM
inhibition [29]: inactive
IC50 [4]: 0.5 µM
MIC (Escherichia coli [5]): > 16 µg/mL
MIC (Staphylococcus aureus [33]): > 16 µg/mL
